# From PubChem BioAssay AID624179 (Johns Hopkins Ion Channel Center, 2012)
# pEC50: −log10 of the molar value.
# Tested on: HEK293 M3R/RGS4, carbachol calcium flux, Fluo4
# Experiment: RGS4 potentiator concentration-response, SAR follow-up, cell-based, HEK293 M3R/RGS4, calcium flux, SAR compounds (AID 624179)
# Procedure, shortened: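 Material: HEK293-FlpIn-TREx cells, M3 receptor, doxycycline-induced RGS4 (10 ng/ml). Buffer or medium: HBSS-HEPES buffer pH 7.4. Probe or stimulus: carbachol at EC20. Doses: ten compound concentrations per dose-response series. Schedule: 20 min compound pre-incubation at room temperature. Detection: Fluo-4 calcium fluorescence. Repeats: each concentration tested in triplicate.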
row,Structure (SMILES),pEC50
1,COC(=O)C1CCCN(C(=O)c2cc(-c3ccc(C)cc3)nc3ccccc23)C1 (stereo not drawn),5.33
2,O=C(CNC1CCCCCC1)Nc1ccc(S(=O)(=O)NC2CC2)cc1,5.23
3,COC(=O)c1cccc(Nc2nc(-c3cccnc3)nc3ccccc23)c1,5.69
4,O=C(CNc1ccccc1)c1ccc([N+](=O)[O-])cc1,5.20
5,Cc1ccc(S(=O)(=O)c2ccc(Oc3cccc(C)c3)cc2)cc1,5.56
6,CN(Cc1ccc(F)cc1)C(=O)C(c1ccccc1)c1ccccc1,5.66
7,O=C(Nc1ccccc1N1CCN(C(=O)c2ccccc2)CC1)c1ccc(Cl)o1,5.33
8,CCn1cc(CN2CCC(n3nccc3NC(=O)c3ccc(OC)cc3)CC2)cn1,5.53
9,CCCCn1c(-c2csc(CCC)c2)n[nH]c1=S,5.65
10,S=c1[nH]nc(-c2ccc(Cl)cc2)n1CC1CCCO1 (stereo not drawn),5.25
11,CCN1CCCC1CNCc1ccccc1OCc1ccc(F)cc1 (stereo not drawn),5.14
12,Cc1ccc(NC(=O)c2cc(-c3cccs3)nc3ccccc23)nc1,5.46
13,CC(C)Cn1c(-c2ccc(F)cc2)n[nH]c1=S,5.50
